Columns and labels:
[1] = Selectivity index, IC50 for african green monkey Vero cells to IC50 for Plasmodium falciparum W2; format: functional
Method in brief: (§1)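 Selectivity index is the cytotoxicity IC50 in Vero cells divided by the antimalarial IC50 against the stated P. falciparum clone (D6 or W2).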

[2] = Selectivity index, IC50 for african green monkey Vero cells to IC50 for Plasmodium falciparum D6; format: functional; method in brief: as §1
[3] = Cytotoxicity against pig LLC-PK11 cells up to 25 uM; format: cell-based, Sus scrofa
Method in brief: (§2)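 Cytotoxicity panel: four cancer lines (SK-MEL, KB, BT-549, SK-OV-3) and two non-cancer lines (Vero, LLC-PK11), tested up to a concentration of 25.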

[4] = test system: Vero; assay: Cytotoxicity against african green monkey Vero cells up to 25 uM; format: cell-based; details: chlorocebus sabaeus; method in brief: as §2
[5] = test system: SK-OV-3; assay: Cytotoxicity against human SKOV3 cells up to 25 uM; format: cell-based; method in brief: as §2
[6] = test system: Plasmodium falciparum; assay: Antimalarial activity against Plasmodium falciparum D6 assessed as plasmodial LDH activity after 72 hrs; format: functional, organism-based; details: Plasmodium falciparum, D6, 72 h; read-out: IC50
Method in brief: (§3)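 P. falciparum D6 (chloroquine-sensitive) and W2 (chloroquine-resistant) clones screened in vitro alongside Vero cytotoxicity, up to a highest concentration of 12.5; IC50 determined.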

[7] = test system: SK-MEL; assay: Cytotoxicity against human SK-MEL cells up to 25 uM; format: cell-based; method in brief: as §2
[8] = test system: BT-549; assay: Cytotoxicity against human BT549 cells up to 25 uM; format: cell-based; method in brief: as §2
[9] = test system: KB; assay: Cytotoxicity against human KB cells up to 25 uM; format: cell-based; method in brief: as §2
[10] = test system: Plasmodium falciparum; assay: Antimalarial activity against Plasmodium falciparum W2 assessed as plasmodial LDH activity after 72 hrs; format: functional, organism-based; details: Plasmodium falciparum, W2, 72 h; read-out: IC50; method in brief: as §3
[11] = test system: Vero; assay: Cytotoxicity against african green monkey Vero cells at 12.5 uM; format: cell-based; details: chlorocebus sabaeus
Method in brief: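 Mammalian kidney Vero cells screened in vitro for cytotoxicity, in parallel with the antimalarial screen, up to a highest concentration of 12.5.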

SMILES | Ratio IC50 [1] | Ratio IC50 [2] | Activity [3] | Activity [4] | Activity [5] | IC50 [6] [µM] | Activity [7] | Activity [8] | Activity [9] | IC50 [10] [µM] | Activity [11]
Cc1ccc(C2OOC(c3ccc(/C=N\c4cccnc4)cc3)OO2)cc1 (stereo unspecified) | >16.4 | >17.6 | Non-toxic | Non-toxic | Non-toxic | 0.75 | Non-toxic | Non-toxic | Non-toxic | 0.8 | Non-toxic
CCc1ccc(C2OOC(c3ccc(C=O)cc3)OO2)cc1 (stereo unspecified) | >2.6 | >1.4 | – | – | – | 10.9 | – | – | – | 5.99 | Non-toxic
Cc1ccc(C2OOC(c3ccc(C(=O)NCCCNc4ccnc5cc(Cl)ccc45)cc3)OO2)cc1 (stereo unspecified) | >4.3 | >7.7 | – | – | – | 1.19 | – | – | – | 2.11 | Non-toxic
Cc1ccc(C2OOC(c3ccc(/C=N/Cc4ccccc4)cc3)OO2)cc1 (stereo unspecified) | >2 | >2.6 | – | – | – | 4.8 | – | – | – | 6.4 | Non-toxic
Cc1ccc(C2OOC(c3ccc(C(=O)NCCCCCCCN)cc3)OO2)cc1 (stereo unspecified) | >2.4 | >2.2 | – | – | – | 5.13 | – | – | – | 4.66 | Non-toxic
Cc1ccc(C2OOC(c3ccc(C(=O)NC4CCCCC4)cc3)OO2)cc1 (stereo unspecified) | >4.3 | >2.8 | – | – | – | 4.43 | – | – | – | 2.86 | Non-toxic
CC(C)c1ccc(C2OOC(c3ccc(C=O)cc3)OO2)cc1 (stereo unspecified) | >4.9 | >2.2 | – | – | – | 6.99 | – | – | – | 3.11 | Non-toxic
CCc1ccc(C2OOC(c3ccc(COS(C)(=O)=O)cc3)OO2)cc1 (stereo unspecified) | >3.2 | >2.5 | – | – | – | 4.99 | – | – | – | 3.94 | Non-toxic
Cc1ccc(C2OOC(c3ccc(CNc4cc(Cl)c(Cl)cc4Cl)cc3)OO2)cc1 (stereo unspecified) | >1.6 | >1.2 | – | – | – | 8.57 | – | – | – | 6.42 | Non-toxic
CCc1ccc(C2OOC(c3ccc(C(=O)NCCCNc4ccnc5cc(Cl)ccc45)cc3)OO2)cc1 (stereo unspecified) | >3.7 | >8.2 | – | – | – | 1.08 | – | – | – | 2.43 | Non-toxic
Cc1ccc(C2OOC(c3ccc(CNc4ccc(N)cc4)cc3)OO2)cc1 (stereo unspecified) | >1.7 | >2.4 | – | – | – | 5.28 | – | – | – | 7.39 | Non-toxic
OCc1ccc(C2OOC(c3ccccc3)OO2)cc1 (stereo unspecified) | >9.5 | >5.6 | – | – | – | 3.09 | – | – | – | 1.82 | Non-toxic
CCc1ccc(NCc2ccc(C3OOC(c4ccc(C)cc4)OO3)cc2)cc1 (stereo unspecified) | >5.2 | >3.7 | – | – | – | 3.32 | – | – | – | 2.35 | Non-toxic
CC(C)c1ccc(C2OOC(c3ccc(CO)cc3)OO2)cc1 (stereo unspecified) | >7.9 | >7.4 | – | – | – | 2.02 | – | – | – | 1.89 | Non-toxic
Cc1ccccc1C1OOC(c2ccc(CO)cc2)OO1 (stereo unspecified) | >8.7 | >7.7 | – | – | – | 2.15 | – | – | – | 1.9 | Non-toxic
Cc1ccc(C2OOC(c3ccc(CNc4ccc(O)cc4)cc3)OO2)cc1 (stereo unspecified) | >1.8 | >1.8 | – | – | – | 6.32 | – | – | – | 7.11 | Non-toxic

SMILES | Ratio IC50 [1] | Ratio IC50 [2] | Activity [3] | Activity [4] | Activity [5] | IC50 [6] [µM] | Activity [7] | Activity [8] | Activity [9] | IC50 [10] [µM] | Activity [11]
Cc1ccc(C2OOC(c3ccc(CNc4ccccc4)cc3)OO2)cc1 (stereo unspecified) | >8.2 | >7.1 | – | – | – | 1.84 | – | – | – | 1.59 | Non-toxic
Cc1ccc(C2OOC(c3ccc(CNc4ccc(Br)cc4)cc3)OO2)cc1 (stereo unspecified) | >2.2 | >1.4 | – | – | – | 7.69 | – | – | – | 4.97 | Non-toxic
Cc1ccc(C2OOC(c3ccc(/C=N\c4ccc(Cl)cc4)cc3)OO2)cc1 (stereo unspecified) | >8.2 | >8.2 | – | – | – | 1.46 | – | – | – | 1.46 | Non-toxic
Cc1ccc(C2OOC(c3ccc(/C=N\c4ccccc4S)cc3)OO2)cc1 (stereo unspecified) | >2.4 | >1.8 | – | – | – | 6.86 | – | – | – | 5.08 | Non-toxic
Cc1ccc(C2OOC(c3ccc(COS(C)(=O)=O)cc3)OO2)cc1 (stereo unspecified) | >1.6 | >1.7 | – | – | – | 7.64 | – | – | – | 8.18 | Non-toxic
Cc1ccc(C2OOC(c3ccc(CNc4c(C)cccc4C)cc3)OO2)cc1 (stereo unspecified) | >8.4 | >8.2 | – | – | – | 1.48 | – | – | – | 1.45 | Non-toxic
Cc1ccc(C2OOC(c3ccc(CNc4ccc(Cl)cc4)cc3)OO2)cc1 (stereo unspecified) | >7 | >6.8 | – | – | – | 1.79 | – | – | – | 1.7 | Non-toxic
O=Cc1ccc(C2OOC(c3ccccc3)OO2)cc1 (stereo unspecified) | >1 | >1.3 | – | – | – | 13.2 | – | – | – | > 17.5 | Non-toxic
Cc1ccc(C2OOC(c3ccc(CNc4cccc(O)c4)cc3)OO2)cc1 (stereo unspecified) | >3.2 | >3.7 | – | – | – | 3.42 | – | – | – | 3.95 | Non-toxic
Cc1ccc(C2OOC(c3ccc(CNc4ccccc4S)cc3)OO2)cc1 (stereo unspecified) | >7.6 | >5.5 | – | – | – | 2.19 | – | – | – | 1.59 | Non-toxic
C[C@@H]1CC[C@H]2[C@@H](C)C(=O)O[C@@H]3O[C@@]4(C)CC[C@@H]1[C@]32OO4 [ARTEMISININ] | >670 | >500 | – | – | – | 0.03 | – | – | – | 0.025 | Non-toxic
CCCCNC(=O)c1ccc(C2OOC(c3ccc(CC)cc3)OO2)cc1 (stereo unspecified) | >1.8 | >1.9 | – | – | – | 6.73 | – | – | – | 6.99 | Non-toxic
Cc1ccc(C2OOC(c3ccc(CNc4ccccc4F)cc3)OO2)cc1 (stereo unspecified) | >6.8 | >6.6 | – | – | – | 1.88 | – | – | – | 1.83 | Non-toxic
Cc1ccc(C2OOC(c3ccc(C(=O)NCCc4ccccc4)cc3)OO2)cc1 (stereo unspecified) | >5.6 | >4.3 | – | – | – | 2.71 | – | – | – | 2.09 | Non-toxic
Cc1ccc(C2OOC(c3ccc(/C=N\CCO)cc3)OO2)cc1 (stereo unspecified) | >6.1 | >5.1 | – | – | – | 2.82 | – | – | – | 2.37 | Non-toxic
Cc1ccc(C2OOC(c3ccc(C(=O)O)cc3)OO2)cc1 (stereo unspecified) | >1.7 | >1.5 | – | – | – | 10.6 | – | – | – | 9.26 | Non-toxic

— ChEMBL document CHEMBL1795212, “Synthesis and in vitro antimalarial activity of tetraoxane-amine/amide conjugates” (Eur J Med Chem, 2011)
